Measurements from ChEMBL document CHEMBL1122426, “Radioiodine-labeled N,N-dimethyl-N'-(2-hydroxy-3-alkyl-5-iodobenzyl)-1,3-propanediamines for brain perfusion imaging” (J Med Chem, 1983).

Experiments:
Rattus norvegicus [1] = organism: Rattus norvegicus; assay: Effect of specific activity of compound on biodistribution in rats blood 1 hr after injection at the dose of 0.25 mg value expressed in average % dose per organ; value may range from 0.83 to 0.92; format: ADME, organism-based; details: in vivo
Rattus norvegicus [2] = organism: Rattus norvegicus; assay: Effect of specific activity of compound on biodistribution in rats brain 1 hr after injection at the dose of 6.25 mg value expressed in average % dose per organ; value may range from 1.95 to 2.70; format: ADME, organism-based; details: in vivo
Method in brief: (§1)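 Rats received an intravenous injection of the I-125 labeled diamine with added unlabeled carrier (6.25, 2.5, 0.25 or 0.025 mg per dose). At 1 h, organs were counted. Percent dose per organ came from comparing tissue radioactivity with diluted aliquots of the injected dose. Values are the average and range of 3 rats. Brain/blood ratio was taken from % dose per gram, calculated using mean organ weights (brain 1.65 g; blood 18 g).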

Rattus norvegicus [3] = organism: Rattus norvegicus; assay: Effect of specific activity of compound on biodistribution in rats brain after injection at the dose of 0.025 mg value expressed in average % dose per organ; value may range from 1.39 to 1.56; format: ADME, organism-based; details: in vivo; method in brief: as §1
Rattus norvegicus [4] = organism: Rattus norvegicus; assay: Effect of specific activity of compound on biodistribution in rats lungs 1 hr after injection at the dose of 6.25 mg value expressed in average % dose per organ; value may range from 2.70 to 7.70; format: ADME, organism-based, Lung; details: in vivo; method in brief: as §1
Rattus norvegicus [5] = organism: Rattus norvegicus; assay: Effect of specific activity of compound on biodistribution in rats muscle after injection at the dose of 0.025 mg value expressed in average % dose per organ; value may range from 11.6 to 12.9; format: ADME, organism-based, Muscle tissue; details: in vivo; method in brief: as §1
Rattus norvegicus [6] = organism: Rattus norvegicus; assay: Effect of specific activity of compound on biodistribution in rats thyroid 1 hr after injection at the dose of 0.25 mg value expressed in average % dose per organ; value may range from 0.17 to 0.19; format: ADME, organism-based, Thyroid gland; details: in vivo; method in brief: as §1
Rattus norvegicus [7] = assay: Biodistribution of I-125 labeled compound in rat liver, 1 hr after intravenous injection. value expressed in average % dose per organ; value may range from 6.22 to 7.81; format: ADME, organism-based; details: in vivo
Rattus norvegicus [8] = organism: Rattus norvegicus; assay: Effect of specific activity of compound on biodistribution in rats thyroid 1 hr after injection at the dose of 6.25 mg value expressed in average % dose per organ; value may range from 0.09 to 0.11; format: ADME, organism-based, Thyroid gland; details: in vivo; method in brief: as §1
Rattus norvegicus [9] = organism: Rattus norvegicus; assay: Effect of specific activity of compound on biodistribution in rats thyroid after injection at the dose of 0.025 mg value expressed in average % dose per organ; value may range from 0.15 to 0.17; format: ADME, organism-based, Thyroid gland; details: in vivo; method in brief: as §1
Rattus norvegicus [10] = assay: Biodistribution of I-125 labeled compound in rat brain, 1 hr after intravenous injection. value expressed in average % dose per organ; value may range from 1.71 to 2.54; format: ADME, organism-based; details: in vivo
Rattus norvegicus [11] = assay: Biodistribution of I-125 labeled compound in rat blood, 2 min after intravenous injection. value expressed in average % dose per organ; value may range from 2.42 to 2.84; format: ADME, organism-based; details: in vivo
Rattus norvegicus [12] = assay: Biodistribution of I-125 labeled compound in rat liver, 2 min after intravenous injection. value expressed in average % dose per organ; value may range from 7.90 to 10.6; format: ADME, organism-based; details: in vivo
Rattus norvegicus [13] = organism: Rattus norvegicus; assay: Effect of specific activity of compound on biodistribution in rats blood 1 hr after injection at the dose of 0.025 mg value expressed in average % dose per organ; value may range from 0.84 to 0.99; format: ADME, organism-based; details: in vivo
[14] = Biodistribution of […] in a monkey thyroid. 1 hr after intravenous injection. the value expressed in %dose/gram; format: ADME, organism-based, Thyroid gland; details: simiiformes, in vivo
Method in brief: (§2)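 Monkey sedated with ketamine and anesthetized with nembutal, then given ~100 μCi [125I] label (~7 mCi/mg) intravenously. Killed 1 h later by nembutal overdose. Organs dissected, weighed and counted. % dose per organ found against diluted injected-dose aliquots; % dose per gram also reported; brain/blood from per-gram values. Single animal.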

Rattus norvegicus [15] = assay: Biodistribution of I-125 labeled compound in rat heart, 1 hr after intravenous injection. value expressed in average % dose per organ; value may range from 0.97 to 1.26; format: ADME, organism-based; details: in vivo
Rattus norvegicus [16] = organism: Rattus norvegicus; assay: Effect of specific activity of compound on biodistribution in rats heart after injection at the dose of 0.025 mg value expressed in average % dose per organ; value may range from 0.98 to 1.02; format: ADME, organism-based; details: in vivo; method in brief: as §1
Rattus norvegicus [17] = organism: Rattus norvegicus; assay: Effect of specific activity of compound on biodistribution in rats liver 1 hr after injection at the dose of 6.25 mg value expressed in average % dose per organ; value may range from 16.5 to 17.2; format: ADME, organism-based; details: in vivo; method in brief: as §1
Rattus norvegicus [18] = organism: Rattus norvegicus; assay: Effect of specific activity of compound on biodistribution in rats liver after injection at the dose of 0.025 mg value expressed in average % dose per organ; value may range from 6.23 to 7.26; format: ADME, organism-based; details: in vivo; method in brief: as §1
Rattus norvegicus [19] = organism: Rattus norvegicus; assay: Distribution coefficient at pH 7.4 in rat; format: ADME, organism-based
Method in brief: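 Octanol/buffer partition: I-125 labeled diamine mixed with 3 g each of 1-octanol and 0.1 M phosphate buffer at pH 7.0 or 7.4, vortexed 3× 1 min, centrifuged 5 min. Two 0.5 g samples of each layer counted. Value is cpm/g octanol over cpm/g buffer, usually repeated three times.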

[20] = The protein binding ability of compound was expressed in Percent free; format: ADME; details: read-out: % free
Method in brief: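 Binding to pooled human serum was measured by equilibrium dialysis. 0.4 mL serum and 0.4 mL 0.15 M phosphate buffer, pH 7.4, were separated by a membrane, and 0.025 μCi radiolabeled diamine was added on the buffer side. Cells were rotated at 37 °C for 18 h, and aliquots from both sides were weighed and counted. % free = buffer/serum radioactivity concentration ratio × 100. The membrane was also counted.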

Rattus norvegicus [21] = assay: Biodistribution of I-125 labeled compound in rat muscle, 1 hr after intravenous injection. value expressed in average % dose per organ; value may range from 8.99 to 14.4; format: ADME, organism-based, Muscle tissue; details: in vivo
Rattus norvegicus [22] = assay: Biodistribution of I-125 labeled compound in rat muscle, 2 min after intravenous injection value expressed in average % dose per organ; value may range from 5.84 to 12.8; format: ADME, organism-based, Muscle tissue; details: in vivo
[23] = Biodistribution of […] compound in a monkey bone. 1 hr after intravenous injection. the value expressed in %dose/organ; format: ADME, organism-based, Bone element; details: simiiformes, in vivo; method in brief: as §2
[24] = Biodistribution of [123I]- compound in a monkey brain. 1 hr after intravenous injection. the value expressed in %dose/organ; format: ADME, organism-based; details: simiiformes, in vivo
Rattus norvegicus [25] = organism: Rattus norvegicus; assay: Effect of specific activity of compound on biodistribution in rats brain 1 hr after injection at the dose of 0.25 mg value expressed in average % dose per organ; value may range from 1.76 to 1.97; format: ADME, organism-based; details: in vivo; method in brief: as §1
[26] = Biodistribution of [125I]- compound in a monkey bone. 1 hr after intravenous injection. the value expressed in %dose/gram; details: simiiformes, in vivo
[27] = Biodistribution of [125I]- compound in a monkey brain. 1 hr after intravenous injection. the value expressed in %dose/gram; details: simiiformes, in vivo
[28] = Biodistribution of [125I]- compound in a monkey muscle. 1 hr after intravenous injection. the value expressed in%dose/organ; details: simiiformes, in vivo
[29] = Biodistribution of [125I]- compound in a monkey spleen. 1 hr after intravenous injection. the value expressed in%dose/organ; details: simiiformes, in vivo
[30] = Biodistribution of [125I]- compound in a monkey kidneys. 1 hr after intravenous injection. the value expressed in %dose/gram; details: simiiformes, in vivo
[31] = Biodistribution of [125I]- compound in a monkey kidneys. 1 hr after intravenous injection. the value expressed in%dose/organ; details: simiiformes, in vivo

Cc1cc(I)cc(CNCCCN(C)C)c1O
Average dose per organ (Rattus norvegicus [1]): 0.88% | Average dose per organ (Rattus norvegicus [2]): 2.38% | Average dose per organ (Rattus norvegicus [3]): 1.47% | Average dose per organ (Rattus norvegicus [4]): 4.5% | Average dose per organ (Rattus norvegicus [5]): 12.2% | Average dose per organ (Rattus norvegicus [6]): 0.17% | Average dose per organ (Rattus norvegicus [7]): 7.14% | Average dose per organ (Rattus norvegicus [8]): 0.1% | Average dose per organ (Rattus norvegicus [9]): 0.16% | Average dose per organ (Rattus norvegicus [10]): 2.02% | Average dose per organ (Rattus norvegicus [11]): 2.63% | Average dose per organ (Rattus norvegicus [12]): 9.51% | Average dose per organ (Rattus norvegicus [13]): 0.91% | Dose/g [14]: 0.039% | Average dose per organ (Rattus norvegicus [15]): 1.11% | Average dose per organ (Rattus norvegicus [16]): 1% | Average dose per organ (Rattus norvegicus [17]): 16.7% | Average dose per organ (Rattus norvegicus [18]): 6.74% | Distribution coefficient (Rattus norvegicus [19]): 11.6 | fraction unbound [20]: 0.483 | Average dose per organ (Rattus norvegicus [21]): 11.9% | Average dose per organ (Rattus norvegicus [22]): 9.24% | Dose per organ [23]: 1.53% | Dose per organ [24]: 3.18% | Average dose per organ (Rattus norvegicus [25]): 1.84% | Dose/g [26]: 0.00168% | Dose/g [27]: 0.0349% | Dose per organ [28]: 17.3% | Dose per organ [29]: 2.39% | Dose/g [30]: 0.602% | Dose per organ [31]: 16.1%
